Experimental findings from ChEMBL document CHEMBL1129795, “2-Azetidinone cholesterol absorption inhibitors: structure-activity relationships on the heterocyclic nucleus” (1996) are described below.

Assay [1] relates to Cricetinae gen. sp. Kind of assay: In vivo cholesterol absorption inhibitory activity using 7-day cholesterol-fed hamster model (expressed as percent change in serum cholesterol at 50 mg/kg/day). It counts as functional, Cricetulus griseus. In short, it runs like this:
(§1)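 Hamsters were fed a high-cholesterol diet for 7 days and gavaged once daily with compound in 0.2 mL corn oil. On the last day, animals were sacrificed and hepatic and serum lipids were determined. Results are given as percent change in hepatic cholesteryl ester or serum cholesterol concentration versus diet-fed controls gavaged with corn oil without drug.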

Assay [2] relates to Cricetinae gen. sp. Kind of assay: In vivo for cholesterol absorption inhibitory activity using 7-day cholesterol-fed hamster model (expressed as percent change in cholesteryl esters at 50 mg/kg/day). In kind it is functional, Cricetulus griseus. In short, it runs like this:
as §1

Regarding `COc1ccc(N2C(=O)C(CCCc3ccccc3)C23c2ccc(OC)cc2-c2cc(OC)ccc23)cc1` (stereo not drawn), the Change with Cricetinae gen. sp. [1] and with Cricetinae gen. sp. [2] was -22% in each case.

Regarding `COc1ccc(C(=O)N2C(=O)[C@H](CCCc3ccccc3)[C@H]2c2ccc(OC)cc2)cc1`, the Change was -25% in the assay on Cricetinae gen. sp. [1] and 0% in the assay with Cricetinae gen. sp. [2].

For `COc1ccc([C@@H]2[C@@H](CCCc3ccccc3)C(=O)N2C2CC2)cc1`, the Change in the assay on Cricetinae gen. sp. [1] is -20%; with Cricetinae gen. sp. [2], -61%.

Consider `COc1ccc([C@H]2N(c3ccccc3)C(=O)[C@@]2(F)CCCc2ccccc2)cc1`, for which the figures for the Change in the assay with Cricetinae gen. sp. [1] and in the assay with Cricetinae gen. sp. [2] were -30% and -94%, respectively.

`COc1ccc([C@@H]2[C@@H](CCCc3ccccc3)C(=O)N2c2ccc(Oc3ccccc3)cc2)cc1`: the Change in the assay with Cricetinae gen. sp. [1] is -28%; in the assay on Cricetinae gen. sp. [2] it was -49%.

On to `COc1ccc([C@@H]2[C@@H](CCCc3ccccc3)C(=O)N2c2c(OC)cc(OC)cc2OC)cc1`, for which the Change in the assay on Cricetinae gen. sp. [1] and in the assay with Cricetinae gen. sp. [2] was 0% in each case.

Turning to `COc1ccc(N2C(=O)[C@H](CCCc3ccccc3)[C@H]2c2ccc(OC(C)(C)C)cc2)cc1`, the Change was -26% in the assay on Cricetinae gen. sp. [1] and -80% in the assay with Cricetinae gen. sp. [2].

With `COc1ccc([C@@H]2[C@@H](CCCc3ccccc3)C(=O)N2c2cccc(OC)c2)cc1`, the Change in the assay on Cricetinae gen. sp. [1] is recorded as -38%; in the assay with Cricetinae gen. sp. [2], -91%.

`COc1ccc([C@H]2N(c3ccc(OC)cc3)C(=O)C2(c2ccccc2)c2ccccc2)cc1`: the Change with Cricetinae gen. sp. [1] and with Cricetinae gen. sp. [2] was 0% each time.

For `COc1ccc([C@@H]2[C@@H](CCCc3ccccc3)C(=O)N2C)cc1`, the Change with Cricetinae gen. sp. [1] and in the assay with Cricetinae gen. sp. [2] was 0% throughout.

As to `CC[C@]1(CCCc2ccccc2)C(=O)N(c2ccc(OC)cc2)[C@@H]1c1ccc(OC)cc1`, the Change with Cricetinae gen. sp. [1] and with Cricetinae gen. sp. [2] was 0% in each case.

On to `COc1ccc([C@@H]2[C@@H](CCCc3ccccc3)C(=O)N2c2ccc(SC)cc2)cc1`, for which the values for the Change in the assay with Cricetinae gen. sp. [1] and in the assay on Cricetinae gen. sp. [2] were -26% and -70%, respectively.

With `COc1ccc([C@@H]2[C@H](CCCCCCc3ccccc3)C(=O)N2c2ccc(OC)cc2)cc1`, the Change with Cricetinae gen. sp. [1] was -29%; in the assay with Cricetinae gen. sp. [2], 0%.

Regarding `O=C1[C@H](CCCc2ccccc2)[C@@H](c2ccc(O)cc2)N1c1ccc(O)cc1`, the Change in the assay on Cricetinae gen. sp. [1] was -35%; in the assay with Cricetinae gen. sp. [2], -90%.

Turning to `COc1ccc(N2C(=O)[C@H](CCCc3ccccc3)[C@H]2c2ccc(OC(F)(F)F)cc2)cc1`, the Change with Cricetinae gen. sp. [1] is 0%; in the assay with Cricetinae gen. sp. [2], -29%.

For the molecule `CC[C@@]1(c2ccccc2)C(=O)N(c2ccc(OC)cc2)[C@@H]1c1ccc(OC)cc1`, the results for the Change in the assay with Cricetinae gen. sp. [1] and with Cricetinae gen. sp. [2] were 0% and -28%, respectively.

As to `COc1ccc([C@H]2NC(=O)[C@@H]2CCCc2ccccc2)cc1`, the Change in the assay on Cricetinae gen. sp. [1] and in the assay on Cricetinae gen. sp. [2] was 0% in each case.

With `COc1ccc([C@@H]2[C@@H](CCc3ccccc3)C(=O)N2c2ccc(OC)cc2)cc1`, the Change in the assay with Cricetinae gen. sp. [1] and with Cricetinae gen. sp. [2] was 0% throughout.

With `COc1ccc(N[C@H](c2ccc(OC)cc2)[C@@H](CCCc2ccccc2)C(=O)O)cc1`, the Change was -8% in the assay with Cricetinae gen. sp. [1] and 0% with Cricetinae gen. sp. [2].

For the molecule `COc1ccc(N2C(=O)[C@@H](CCCc3ccccc3)[C@H]2c2ccc(OC)c(OC)c2)cc1`, the Change in the assay on Cricetinae gen. sp. [1] and in the assay on Cricetinae gen. sp. [2] was 0% each time.

For the molecule `CC[C@]1(CCCc2ccccc2)C(=O)N(c2ccc(OC)cc2)[C@@H]1c1ccccc1`, the results for the Change in the assay on Cricetinae gen. sp. [1] and with Cricetinae gen. sp. [2] were -12% and -29%, respectively.

On to `COc1ccc(N2C(=O)[C@H](CCCc3ccccc3)[C@H]2c2ccc(S(C)(=O)=O)cc2)cc1`, for which the Change in the assay with Cricetinae gen. sp. [1] was -26%; in the assay on Cricetinae gen. sp. [2], -75%.

Turning to `COc1ccc(N2C(=O)[C@H](CCCc3ccccc3)[C@H]2c2ccc(N(C)C)cc2)cc1`, the values for the Change in the assay with Cricetinae gen. sp. [1] and in the assay on Cricetinae gen. sp. [2] were -29% and -60%, respectively.

For the molecule `COc1ccc(N2C(=O)C(CCCc3ccccc3)C2(c2ccc(OC)cc2)c2ccc(OC)cc2)cc1` (stereo not drawn), the Change is listed as -9% with Cricetinae gen. sp. [1] and 0% with Cricetinae gen. sp. [2].

Consider `COc1ccc([C@@H]2[C@@H](CCCc3ccccc3)C(=O)N2Cc2ccccc2)cc1`, for which the Change with Cricetinae gen. sp. [1] was found to be 0%; with Cricetinae gen. sp. [2], 16%.

Take `COc1ccc(N2C(=O)[C@H](CCCc3ccccc3)[C@H]2c2ccc(NC(C)=O)cc2)cc1`: the Change in the assay on Cricetinae gen. sp. [1] is -4%; in the assay on Cricetinae gen. sp. [2], -26%.

For `COc1ccc([C@@H]2[C@@H](CCCc3ccccc3)C(=O)N2C(=O)c2ccccc2)cc1`, the Change is on record as 0% in the assay on Cricetinae gen. sp. [1] and 16% with Cricetinae gen. sp. [2].

For the molecule `CCN(CC)c1ccc(N2C(=O)[C@H](CCCc3ccccc3)[C@H]2c2ccc(OC)cc2)cc1`, the Change is recorded as -51% with Cricetinae gen. sp. [1] and -95% in the assay on Cricetinae gen. sp. [2].

As for `CC[C@@]1(CCCc2ccccc2)C(=O)N(c2ccc(OC)cc2)[C@@H]1c1ccc(OC)cc1`, the Change in the assay with Cricetinae gen. sp. [1] and with Cricetinae gen. sp. [2] was 0% each time.

For the molecule `CCN1C(=O)[C@H](CCCc2ccccc2)[C@H]1c1ccc(OC)cc1`, the Change is given as -13% in the assay on Cricetinae gen. sp. [1] and -21% with Cricetinae gen. sp. [2].

On to `COc1ccc([C@@H]2[C@@H](CCCc3ccccc3)C(=O)N2c2ccc(C#N)cc2)cc1`, for which the Change is on record as -35% with Cricetinae gen. sp. [1] and -74% with Cricetinae gen. sp. [2].

As for `COCc1ccc([C@@H]2[C@@H](CCCc3ccccc3)C(=O)N2c2ccc(OC)cc2)cc1`, the Change in the assay with Cricetinae gen. sp. [1] was -27%; with Cricetinae gen. sp. [2], -56%.

Take `COc1ccc([C@@H]2[C@@H](CCCc3ccccc3)C(=O)N2c2ccc(OC)cc2)cc1` [SCH-48461]: the Change in the assay on Cricetinae gen. sp. [1] is on record as -29%; in the assay with Cricetinae gen. sp. [2] it was -77.5%.

As for `COc1ccc([C@@H]2[C@H](CCCc3ccccc3)C(=O)N2c2ccc(OC)cc2)cc1`, the Change is reported as -45% in the assay with Cricetinae gen. sp. [1] and -95% in the assay with Cricetinae gen. sp. [2].

As for `COc1ccc([C@H]2N(c3ccc(OC)cc3)C(=O)[C@@]2(C)CCCc2ccccc2)cc1`, the values for the Change in the assay with Cricetinae gen. sp. [1] and in the assay on Cricetinae gen. sp. [2] were 0% and -56%, respectively.

Consider `CCCOc1ccc([C@@H]2[C@@H](CCCc3ccccc3)C(=O)N2c2ccc(OC)cc2)cc1`, for which the results for the Change in the assay with Cricetinae gen. sp. [1] and in the assay with Cricetinae gen. sp. [2] were -40% and -95%, respectively.

Take `COc1ccc([C@@H]2[C@@H](CCCc3ccccc3)C(=O)N2c2ccc3c(c2)OCO3)cc1`: the Change is listed as -19% in the assay with Cricetinae gen. sp. [1] and -52% in the assay on Cricetinae gen. sp. [2].

As for `COc1ccc([C@@H]2[C@@H](CCCCc3ccccc3)C(=O)N2c2ccc(OC)cc2)cc1`, the Change is listed as -8% in the assay with Cricetinae gen. sp. [1] and -23% in the assay with Cricetinae gen. sp. [2].

With `COc1ccc([C@@H]2[C@@H](CCCCCCc3ccccc3)C(=O)N2c2ccc(OC)cc2)cc1`, the Change with Cricetinae gen. sp. [1] is -19%; in the assay with Cricetinae gen. sp. [2], -17%.

As to `COc1ccc(N2C(=O)[C@H](CCCc3ccccc3)[C@H]2c2ccccc2OC)cc1`, the Change in the assay with Cricetinae gen. sp. [1] and in the assay on Cricetinae gen. sp. [2] was 0% throughout.

Consider `COc1ccc(N2C(=O)[C@H](CCCc3ccccc3)[C@H]2c2ccc(OCc3ccccc3)cc2)cc1`, for which the results for the Change in the assay on Cricetinae gen. sp. [1] and with Cricetinae gen. sp. [2] were -15% and -48%, respectively.

For `COc1ccc([C@H]2N(c3ccc(OC)cc3)C(=O)[C@]2(Cc2ccccc2)c2ccccc2)cc1`, the Change in the assay on Cricetinae gen. sp. [1] is 23%; in the assay with Cricetinae gen. sp. [2], -15%.

With `CC[C@@]1(CCCc2ccccc2)C(=O)N(c2ccc(OC)cc2)[C@@H]1c1ccccc1`, the Change in the assay on Cricetinae gen. sp. [1] and in the assay on Cricetinae gen. sp. [2] was 0% in each case.

Consider `COc1ccc(N2C(=O)[C@H](CCCc3ccccc3)[C@H]2c2ccc3c(c2)OCO3)cc1`, for which the values for the Change in the assay with Cricetinae gen. sp. [1] and in the assay with Cricetinae gen. sp. [2] were 0% and -19%, respectively.

For `COc1ccc([C@@H]2[C@@H](CCCc3ccccc3)C(=O)N2c2ccc(OC(F)(F)F)cc2)cc1`, the Change in the assay on Cricetinae gen. sp. [1] was -34%; in the assay on Cricetinae gen. sp. [2], -85%.

For `COc1ccc([C@@H]2[C@@H](CCCc3ccccc3)C(=O)N2c2ccccc2)cc1`, the values for the Change in the assay on Cricetinae gen. sp. [1] and with Cricetinae gen. sp. [2] were -49% and -95%, respectively.

Take `C=CCN1C(=O)[C@H](CCCc2ccccc2)[C@H]1c1ccc(OC)cc1`: the Change in the assay on Cricetinae gen. sp. [1] and with Cricetinae gen. sp. [2] was 0% each time.

Consider `CC[C@H]1C(=O)N(c2ccc(OC)cc2)[C@@H]1c1ccc(OC)cc1`, for which the Change with Cricetinae gen. sp. [1] and in the assay on Cricetinae gen. sp. [2] was 0% throughout.

Consider `COc1ccc([C@@H]2[C@@H](CCCc3ccccc3)C(=O)N2c2ccc(S(C)(=O)=O)cc2)cc1`, for which the Change with Cricetinae gen. sp. [1] was 0%; in the assay with Cricetinae gen. sp. [2], -39%.

`COc1ccc([C@@H]2[C@H](CCCCc3ccccc3)C(=O)N2c2ccc(OC)cc2)cc1`: the Change in the assay on Cricetinae gen. sp. [1] was -28%; with Cricetinae gen. sp. [2], -72%.

In the case of `COc1ccc(N2C(=O)[C@H](CCCc3ccccc3)[C@H]2c2ccc(NS(C)(=O)=O)cc2)cc1`, the Change in the assay on Cricetinae gen. sp. [1] was -8%; in the assay on Cricetinae gen. sp. [2], -46%.

For `CCOc1ccc(N2C(=O)[C@H](CCCc3ccccc3)[C@H]2c2ccc(OC)cc2)cc1`, the figures for the Change in the assay with Cricetinae gen. sp. [1] and in the assay on Cricetinae gen. sp. [2] were -57% and -96%, respectively.

For `COc1ccc([C@@H]2[C@@H](CCCc3ccccc3)C(=O)N2c2ccc(F)cc2)cc1`, the Change is -38% in the assay with Cricetinae gen. sp. [1] and -95% in the assay with Cricetinae gen. sp. [2].

With `COc1ccc(N2C(=O)[C@H](CCCc3ccccc3)[C@H]2c2ccc(Oc3ccccc3)cc2)cc1`, the Change in the assay with Cricetinae gen. sp. [1] is on record as -37%; in the assay on Cricetinae gen. sp. [2], -77%.

For the molecule `COc1ccc([C@@H]2[C@H](C)C(=O)N2c2ccc(OC)cc2)cc1`, the Change with Cricetinae gen. sp. [1] and in the assay on Cricetinae gen. sp. [2] was 0% each time.

With `COc1ccc([C@@H]2[C@@H](CCCc3ccccc3)C(=O)N2c2cccc(N)c2)cc1`, the Change in the assay on Cricetinae gen. sp. [1] is listed as -25%; in the assay with Cricetinae gen. sp. [2], -54%.

For `COc1ccc(N2C(=O)C(CCCc3ccccc3)[C@]2(c2ccc(OC)cc2)C(F)(F)F)cc1` (stereo partly drawn), the results for the Change in the assay with Cricetinae gen. sp. [1] and in the assay with Cricetinae gen. sp. [2] were 0% and -11%, respectively.

Take `C=CCOc1ccc(N2C(=O)[C@H](CCCc3ccccc3)[C@H]2c2ccc(OC)cc2)cc1`: the Change in the assay with Cricetinae gen. sp. [1] is recorded as -44%; in the assay with Cricetinae gen. sp. [2], -90%.

As to `COc1ccc([C@@H]2[C@@H](CCCc3ccccc3)C(=O)N2c2cc(F)cc(F)c2)cc1`, the Change in the assay with Cricetinae gen. sp. [1] is -52%; in the assay with Cricetinae gen. sp. [2], -93%.
